Data: ChEMBL document CHEMBL1821687, “Discovery, synthesis, and biological evaluation of novel SMN protein modulators” (J Med Chem, 2011)

Tests used:
[1] = molecular target: Survival motor neuron protein (Homo sapiens) (UniProt Q16637); assay: Activation of SMN expressed in HEK293 cells assessed as concentration required to reach 50% of maximum luciferase signal by SMN2-promotor driven luciferase reporter gene assay; assay type: cell-based
Outline: (§1)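 HEK-293 cells stably carrying the SMN2 reporter construct, kept in DMEM with 10% FCS, glutamax, pyruvate, pen/strep and 200 µg/mL hygromycin, and assayed without hygromycin. 2,000 cells/well were plated and adhered overnight at 37 °C, 5% CO2. Compounds were added as a 7-point titration, 50 µM to 25 nM final, in 0.46% DMSO, for 30–36 h. OneGlo luminescence was normalized to 4.5 mM sodium butyrate (100%) and DMSO (0%).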

[2] = molecular target: Survival motor neuron protein (Homo sapiens) (UniProt Q16637); assay: Activation of SMN expressed in HEK293 cells assessed as rate of induction by SMN2-promotor driven luciferase reporter gene assay relative to basal level; assay type: cell-based; design: concentration or dose not given beside the values; outline: as §1
[3] = Half-life in human serum; assay type: ADME, cell-free
[4] = molecular target: T1, Luciferin 4-monooxygenase (Luciola lateralis, UniProt Q01158); assay: Inhibition of fire fly luciferase; design: species or system Aquatica lateralis; details: read-out: IC50
T1 sequence (Q01158 whole entry): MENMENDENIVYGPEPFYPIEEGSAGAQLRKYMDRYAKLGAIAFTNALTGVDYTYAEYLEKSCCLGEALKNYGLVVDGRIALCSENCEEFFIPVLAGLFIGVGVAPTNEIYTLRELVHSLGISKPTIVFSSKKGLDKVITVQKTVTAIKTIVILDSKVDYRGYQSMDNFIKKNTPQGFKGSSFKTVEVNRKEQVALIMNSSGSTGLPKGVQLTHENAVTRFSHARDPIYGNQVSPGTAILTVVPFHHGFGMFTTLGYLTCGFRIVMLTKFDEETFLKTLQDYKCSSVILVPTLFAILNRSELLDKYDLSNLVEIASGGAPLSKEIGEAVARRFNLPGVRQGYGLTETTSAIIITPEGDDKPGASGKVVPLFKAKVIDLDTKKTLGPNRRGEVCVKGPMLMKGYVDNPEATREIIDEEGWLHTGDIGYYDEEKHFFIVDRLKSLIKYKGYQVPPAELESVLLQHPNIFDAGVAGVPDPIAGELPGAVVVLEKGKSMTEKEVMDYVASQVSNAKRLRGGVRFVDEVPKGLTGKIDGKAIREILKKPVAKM

Liver = assay: Half-life in mouse liver microsome at 1 uM; assay type: ADME; details: microsomes

Sequence of Survival motor neuron protein (Homo sapiens) (Q16637 whole entry): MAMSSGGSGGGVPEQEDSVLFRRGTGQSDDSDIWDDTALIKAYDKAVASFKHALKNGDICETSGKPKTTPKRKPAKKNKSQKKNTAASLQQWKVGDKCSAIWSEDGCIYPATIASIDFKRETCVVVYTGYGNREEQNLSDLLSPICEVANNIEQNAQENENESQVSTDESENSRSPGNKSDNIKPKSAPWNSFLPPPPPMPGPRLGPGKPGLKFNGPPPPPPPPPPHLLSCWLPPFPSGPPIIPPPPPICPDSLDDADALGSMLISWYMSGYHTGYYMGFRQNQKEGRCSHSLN

IC50 [4] [µM] | t1/2 (Liver) [min] | SMILES | Activity [1] [µM] | Activity [2] [%] | half-life [3] [min]
 |  | CN(C)c1cccc(-c2csc(N3CCC(C(N)=O)CC3)n2)c1 | 0.97 | 504 | 
 |  | CCOc1ccc(-c2csc(N3CCC(C(N)=O)CC3)n2)cc1 | 3.87 | 212 | 
 |  | CN(C)c1cccc(-c2cnc(N3CCC(c4ncc[nH]4)CC3)s2)c1 | 7.72 | 188 | 
 |  | Cc1ccc(-c2ccnc(N3CCC(C(N)=O)CC3)n2)cc1 | 0.387 | 444 | 
 |  | O=C([O-])CCCc1ccccc1.[Na+] [SODIUM PHENYLBUTYRATE] |  |  | 90
 |  | CCCC(=O)[O-].[Na+] [SODIUM BUTYRATE] |  |  | 6
 |  | N#Cc1ccc(-c2csc(N3CCC(C(N)=O)CC3)n2)cc1 | 9.72 | 49 | 
 |  | NC(=O)C1CCN(c2cc(-c3ccc4c(c3)OCCCO4)ncn2)CC1 | 7.72 | 211 | 
 |  | CC(C)Oc1ccc(-c2csc(N3CCC(C(N)=O)CC3)n2)cc1 | 3.87 | 178 | 
4 | < 15 | O=C(Nc1ccccc1)C1CCN(c2ncc(-c3ccc4c(c3)OCCCO4)s2)CC1 | 0.049 | 353 | 
 |  | Cc1ccc(-c2csc(N3CCC(C(N)=O)CC3)n2)cc1 | 1.22 | 439 | 
 |  | NC(=O)C1CCN(c2nc(-c3ccc4c(c3)OCCO4)cs2)CC1 | 0.77 | 459 | 
 |  | CC(C)(C)c1ccc(-c2csc(N3CCC(C(N)=O)CC3)n2)cc1 | 3.87 | 243 | 
 |  | NC(=O)C1CCN(c2ncc(-c3ccc4c(c3)OCO4)s2)CC1 | 0.049 | 590 | 
 |  | CC(=O)c1ccc(-c2csc(N3CCC(C(N)=O)CC3)n2)cc1 | 12.2 | 130 | 
 |  | NC(=O)C1CCN(c2nc(-c3ccc4c(c3)OCO4)cs2)CC1 | 2.44 | 359 | 
 |  | NC(=O)C1CCN(c2nc(-c3cccs3)cs2)CC1 | 7.72 | 51 | 
 |  | NC(=O)C1CCN(c2nc(-c3ccc(C(F)(F)F)cc3)cs2)CC1 | 2.44 | 386 | 
 |  | COc1ccc(-c2csc(N3CCC(C(N)=O)CC3)n2)cc1OC | 12.2 | 59 | 
 |  | COc1cc(-c2csc(N3CCC(C(N)=O)CC3)n2)cc(OC)c1OC | 19.4 | 73 | 
 |  | CCOC(=O)C1CCN(c2ncc(-c3ccc4c(c3)OCCCO4)s2)CC1 | 0.031 | 320 | 
